Consider 49 compounds from ChEMBL document CHEMBL1149666, “Novel 1-(azacyclyl)-3-arylsulfonyl-1H-pyrrolo[2,3-b]pyridines as 5-HT6 agonists and antagonists” (Bioorg Med Chem, 2007).

Assay [1] concerns the target T1, 5-hydroxytryptamine receptor 6 (Homo sapiens, UniProt P50406). Description: Displacement of [3H]LSD from cloned human 5HT6 expressed in HeLa cells. It is filed as cell-based. In outline:
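Radioligand binding used [3H]-LSD on human-cloned 5-HT6 receptors stably transfected in HeLa cells. Ki values were determined in triplicate.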

In assay [2] the target is T1, 5-hydroxytryptamine receptor 6. Description: Agonist activity at human 5HT6 expressed in HeLa cells assessed as intracellular cAMP level by radioimmunoassay. It is filed as functional, cell-based. (cAMP levels reflect the balance of adenylyl cyclase and phosphodiesterase activity.)
Assay [3] has the same target. Description: Antagonist activity at human 5HT6 expressed in HeLa cells assessed as intracellular cAMP level by radioimmunoassay. It is filed as functional, cell-based. The method in brief:
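Stably transfected h5-HT6 HeLa cells were washed in Krebs buffer and preincubated 5 min at 37 °C in Krebs with 500 μM IBMX. Test compound was then added at 0.1–10000 nM for 10 min at 37 °C. The reaction was stopped with 0.5 M perchloric acid, and intracellular cAMP was measured by scintillation proximity RIA. IC50 and Imax were determined in triplicate.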

T1 sequence (P50406 whole entry): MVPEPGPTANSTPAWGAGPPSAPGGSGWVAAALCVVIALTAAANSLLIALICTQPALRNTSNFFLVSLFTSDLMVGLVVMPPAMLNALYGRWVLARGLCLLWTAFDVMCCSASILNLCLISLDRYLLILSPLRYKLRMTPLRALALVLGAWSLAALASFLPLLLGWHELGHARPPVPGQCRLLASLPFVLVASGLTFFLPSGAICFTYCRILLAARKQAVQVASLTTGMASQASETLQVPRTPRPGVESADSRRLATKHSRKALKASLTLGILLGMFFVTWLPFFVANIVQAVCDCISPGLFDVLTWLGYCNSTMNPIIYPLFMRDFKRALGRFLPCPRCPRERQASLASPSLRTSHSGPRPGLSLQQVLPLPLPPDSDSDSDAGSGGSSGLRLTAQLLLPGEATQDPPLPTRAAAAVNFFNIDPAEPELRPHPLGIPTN

Take `O=S(=O)(c1cccc(F)c1)c1cn(C2CCCNC2)c2ncccc12` (configuration not stated): in assay [1], affinity was put at a Ki of 2.4 nM. In addition, in assay [2], the half-maximal effective concentration (EC50) worked out at 67 nM.

In assay [1], `CCN1CCCC(n2cc(S(=O)(=O)c3ccc(Cl)cc3)c3cccnc32)C1` (configuration not stated) yielded an inhibition constant (Ki) of 33.5 nM. Moreover, in assay [3], the IC50 was 70 nM and the Imax is 71%.

On to `CN1CCC(n2cc(S(=O)(=O)c3ccccc3)c3cccnc32)C1` (configuration not stated), for which the affinity in assay [1] corresponds to a Ki of 2.5 nM. In addition, in assay [2], the half-maximal effective concentration (EC50) came to 2030 nM.

On to `CC(C)N1CCCC(n2cc(S(=O)(=O)c3c(Cl)nc4sccn34)c3cccnc32)C1` (configuration not stated), for which the Ki in assay [1] was 1.7 nM. For the same compound, the IC50 in assay [3] came to 8 nM.

In turn, `CCN1CCCC(n2cc(S(=O)(=O)c3ccccc3)c3cccnc32)C1` (configuration not stated) gave an inhibitory constant (Ki) in assay [1] of 3.6 nM. In assay [3], the IC50 turned out to be 26 nM and the Imax worked out at 58%.

On to `O=S(=O)(c1ccccc1)c1cn(C2CCCNC2)c2ncccc12` (configuration not stated), for which, in assay [1], the affinity corresponds to a Ki of 4.9 nM. The EC50 in assay [2] amounted to 47 nM.

On to `CN1CCCC(n2cc(S(=O)(=O)c3ccc(Cl)s3)c3cccnc32)C1` (configuration not stated), for which the Ki in assay [1] amounted to 1.9 nM. Moreover, the EC50 in assay [2] worked out at 71 nM.

Turning to `CN1CCC(n2cc(S(=O)(=O)c3ccc(F)cc3)c3cccnc32)C1` (configuration not stated), in assay [1], the Ki turned out to be 5 nM. Further, in assay [3], the %max came to 85% and the IC50 is 213 nM.

In assay [1], `O=S(=O)(c1ccc(C(F)(F)F)cc1)c1cn(C2CCCNC2)c2ncccc12` (configuration not stated) displayed a Ki of 12 nM. In addition, the EC50 in assay [2] is 414 nM.

In assay [1], `O=S(=O)(c1cccc(Cl)c1)c1cn(C2CCCNC2)c2ncccc12` (configuration not stated) displayed a Ki of 1.3 nM. In assay [2], the EC50 was 30 nM.

As for `CN1CCCC(n2cc(S(=O)(=O)c3cc(Cl)cc(Cl)c3)c3cccnc32)C1` (configuration not stated), in assay [1], the Ki came to 3.9 nM. In assay [2], the EC50 amounted to 38.7 nM.

The compound `CN1CCCC(n2cc(S(=O)(=O)c3c(Cl)nc4sccn34)c3cccnc32)C1` (configuration not stated) displayed an inhibition constant (Ki) in assay [1] of 2 nM. Moreover, the EC50 in assay [2] amounted to 25 nM.

In turn, `O=S(=O)(c1ccc(Cl)cc1)c1cn(C2CCCNC2)c2ncccc12` (configuration not stated) returned a Ki in assay [1] of 7.6 nM. Moreover, in assay [3], the 50% inhibitory concentration (IC50) was 682 nM and the Imax was 76%.

`CN1CCC(n2cc(S(=O)(=O)c3ccc(Cl)cc3)c3cccnc32)C1` (configuration not stated) returned a Ki in assay [1] of 4.2 nM. Also, in assay [3], the %max is 98% and the IC50 is 95 nM.

In assay [1], `O=S(=O)(c1ccc(Cl)s1)c1cn(C2CCCNC2)c2ncccc12` (configuration not stated) registered an inhibition constant (Ki) of 1.2 nM. The EC50 in assay [2] worked out at 98 nM.

`O=S(=O)(c1cccc(Br)c1)c1cn(C2CCNC2)c2ncccc12` (configuration not stated): affinity in assay [1] was put at a Ki of 1.3 nM. Moreover, the EC50 in assay [2] came to 35 nM.

As for `CCN1CCC(n2cc(S(=O)(=O)c3ccccc3)c3cccnc32)C1` (configuration not stated), in assay [1], the affinity, expressed as Ki, was 11 nM. Moreover, in assay [3], the %max stood at 75% and the IC50 turned out to be 56 nM.

The compound `CCN1CCCC(n2cc(S(=O)(=O)c3cc(Cl)cc(Cl)c3)c3cccnc32)C1` (configuration not stated) displayed an inhibitory constant (Ki) in assay [1] of 13.5 nM. Besides, in assay [2], the EC50 worked out at 67 nM.

Compound `O=S(=O)(c1ccc(Br)cc1)c1cn(C2CCNC2)c2ncccc12` (configuration not stated) returned an inhibition constant (Ki) in assay [1] of 4.3 nM. Also, in assay [3], the %max was found to be 96% and the IC50 amounted to 135 nM.

Turning to `O=S(=O)(c1ccc(Cl)cc1)c1cn(C2CCNC2)c2ncccc12` (configuration not stated), the affinity in assay [1], expressed as Ki, was 5.5 nM. Also, in assay [3], the %max came out at 94% and the half-maximal inhibitory concentration (IC50) was determined as 340 nM.

Take `O=S(=O)(c1ccc(F)cc1)c1cn(C2CCNC2)c2ncccc12` (configuration not stated): in assay [1], the affinity, expressed as Ki, was 8.5 nM. Besides, in assay [2], the EC50 stood at 1650 nM.

In assay [1], `CCN1CCCC(n2cc(S(=O)(=O)c3c(Cl)nc4sccn34)c3cccnc32)C1` (configuration not stated) showed a Ki of 0.7 nM. In assay [2], the EC50 is 34 nM.

For the compound `O=S(=O)(c1cn(C2CCNC2)c2ncccc12)c1c(Cl)nc2sccn12` (configuration not stated), the EC50 in assay [2] came out at 80 nM.

`CN1CCC(n2cc(S(=O)(=O)c3cccc(Cl)c3)c3cccnc32)C1` (configuration not stated) displayed an inhibition constant (Ki) in assay [1] of 1.5 nM. Moreover, in assay [3], the %max turned out to be 85% and the concentration for half-maximal inhibition (IC50) was found to be 142 nM.

As for `O=S(=O)(c1cccc(F)c1)c1cn(C2CCNC2)c2ncccc12` (configuration not stated), the affinity in assay [1], expressed as Ki, was 2.7 nM. Moreover, the EC50 in assay [2] was found to be 278 nM.

`CC(C)N1CCCC(n2cc(S(=O)(=O)c3ccc(Cl)cc3)c3cccnc32)C1` (configuration not stated): affinity in assay [1] was put at a Ki of 11.1 nM. Also, in assay [3], the IC50 is 338 nM and the Imax stood at 74%.

Turning to `O=S(=O)(c1cc(Cl)cc(Cl)c1)c1cn(C2CCCNC2)c2ncccc12` (configuration not stated), the Ki in assay [1] stood at 6.1 nM. The EC50 in assay [2] came to 297 nM.

Regarding `O=S(=O)(c1ccccc1F)c1cn(C2CCCNC2)c2ncccc12` (configuration not stated), the Ki in assay [1] was found to be 2 nM. Besides, in assay [3], the IC50 amounted to 50 nM and the Imax was 100%.

Consider `O=S(=O)(c1cn(C2CCNC2)c2ncccc12)c1cccc2cccnc12` (configuration not stated), for which affinity in assay [1] was put at a Ki of 5.7 nM. In assay [3], the %max amounted to 100% and the IC50 turned out to be 643 nM.

As for `O=S(=O)(c1ccccc1Cl)c1cn(C2CCCNC2)c2ncccc12` (configuration not stated), in assay [1], the inhibition constant (Ki) was 3.7 nM. Moreover, in assay [2], the 50% effective concentration (EC50) was 50 nM.

`CN1CCC(n2cc(S(=O)(=O)c3ccccc3Cl)c3cccnc32)C1` (configuration not stated) came in with a Ki in assay [1] of 2.2 nM. Further, in assay [3], the %max stood at 91% and the IC50 came to 91 nM.

`CN1CCCC(n2cc(S(=O)(=O)c3cccc(F)c3)c3cccnc32)C1` (configuration not stated) yielded an inhibitory constant (Ki) in assay [1] of 4.7 nM. Moreover, the concentration for a half-maximal effect (EC50) in assay [2] is 306 nM.

In assay [1], `O=S(=O)(c1ccccc1F)c1cn(C2CCNC2)c2ncccc12` (configuration not stated) registered an inhibition constant Ki of 2 nM. In assay [3], the %max worked out at 100% and the half-inhibitory concentration (IC50) is 50 nM.

Regarding `CC(C)N1CCCC(n2cc(S(=O)(=O)c3cccc(F)c3)c3cccnc32)C1` (configuration not stated), the inhibitory constant (Ki) in assay [1] is 3.4 nM. Further, the concentration giving a half-maximal response (EC50) in assay [2] amounted to 172 nM.

In turn, `CN1CCC(n2cc(S(=O)(=O)c3cccc(Br)c3)c3cccnc32)C1` (configuration not stated) returned an inhibition constant (Ki) in assay [1] of 0.9 nM. In assay [3], the %max turned out to be 98% and the half-inhibitory concentration (IC50) was 23 nM.

Compound `CN1CCC(n2cc(S(=O)(=O)c3c(Cl)nc4sccn34)c3cccnc32)C1` (configuration not stated) gave a Ki in assay [1] of 0.8 nM. Moreover, the half-inhibitory concentration (IC50) in assay [3] is 26 nM.

As to `CN1CCCC(n2cc(S(=O)(=O)c3cccc(C(F)(F)F)c3)c3cccnc32)C1` (configuration not stated), affinity in assay [1] was put at a Ki of 2.1 nM. The EC50 in assay [2] was 49 nM.

In the case of `CCN1CCC(n2cc(S(=O)(=O)c3c(Cl)nc4sccn34)c3cccnc32)C1` (configuration not stated), the affinity in assay [1], expressed as Ki, was 1.4 nM. In assay [3], the IC50 worked out at 10 nM.

`CC(C)N1CCCC(n2cc(S(=O)(=O)c3cccc(Br)c3)c3cccnc32)C1` (configuration not stated) gave an inhibition constant Ki in assay [1] of 9.4 nM. For the same compound, in assay [3], the IC50 amounted to 492 nM and the Imax came out at 77%.

Compound `O=S(=O)(c1cccc(C(F)(F)F)c1)c1cn(C2CCNC2)c2ncccc12` (configuration not stated) gave a Ki in assay [1] of 1.3 nM. For the same compound, the EC50 in assay [2] was determined as 520 nM.

On to `CCN1CCC(n2cc(S(=O)(=O)c3cccc(F)c3)c3cccnc32)C1` (configuration not stated), for which the affinity in assay [1] corresponds to a Ki of 8.3 nM. In assay [3], the %max is 89% and the IC50 came to 132 nM.

Compound `CCN1CCCC(n2cc(S(=O)(=O)c3ccc(Cl)s3)c3cccnc32)C1` (configuration not stated) gave a Ki in assay [1] of 3.2 nM. The concentration giving a half-maximal response (EC50) in assay [2] was found to be 50 nM.

Consider `CN1CCCC(n2cc(S(=O)(=O)c3ccc(Cl)cc3)c3cccnc32)C1` (configuration not stated), for which the affinity in assay [1], expressed as Ki, was 11.5 nM. For the same compound, in assay [3], the half-maximal inhibitory concentration (IC50) worked out at 28 nM and the Imax came to 63%.

On to `O=S(=O)(c1cccc(Cl)c1)c1cn(C2CCNC2)c2ncccc12` (configuration not stated), for which the inhibitory constant (Ki) in assay [1] is 1.5 nM. Moreover, the 50% effective concentration (EC50) in assay [2] amounted to 1680 nM.

Regarding `O=S(=O)(c1cn(C2CCCNC2)c2ncccc12)c1c(Cl)nc2sccn12` (configuration not stated), in assay [1], the Ki worked out at 0.7 nM. Further, in assay [2], the concentration giving a half-maximal response (EC50) was found to be 66 nM.

On to `O=S(=O)(c1cccc(Br)c1)c1cn(C2CCCNC2)c2ncccc12` (configuration not stated), for which affinity in assay [1] was put at a Ki of 3.8 nM. Also, the half-maximal effective concentration (EC50) in assay [2] stood at 72 nM.

On to `CCN1CCC(n2cc(S(=O)(=O)c3cccc(Cl)c3)c3cccnc32)C1` (configuration not stated), for which the inhibitory constant (Ki) in assay [1] amounted to 3.3 nM. In assay [3], the %max came to 93% and the IC50 came to 120 nM.

In assay [1], `O=S(=O)(c1cccc(C(F)(F)F)c1)c1cn(C2CCCNC2)c2ncccc12` (configuration not stated) returned an inhibition constant Ki of 4.6 nM. The concentration giving a half-maximal response (EC50) in assay [2] was determined as 273 nM.

The compound `CN1CCC(n2cc(S(=O)(=O)c3ccccc3F)c3cccnc32)C1` (configuration not stated) registered an inhibition constant (Ki) in assay [1] of 5.6 nM. In assay [3], the %max was found to be 69% and the IC50 is 186 nM.

One may read the Ki as the dissociation constant of the complex between target and ligand, obtained from inhibition or displacement. Read a high Ki as weaker binding. A word on the EC50: it is the concentration giving half of the maximal effect. The IC50 is the concentration that gives 50% inhibition.
